Activity calls are given as the source filed them. The calls are words filed in the database; no cut-off is given here.
Tests used:
HEK293 [1] = test: Cytotoxicity against HEK293 cells expressing pcDNA3.1 at 100 uM after 72 hrs by MTT assay; type: cell-based; conditions: human, hek293, 72 h
Outline: (§1)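 Cells kept as adherent monolayers in DMEM with 10% FBS, 37°C, 5% CO2. Trypsin-harvested, seeded at 5 × 10^3 cells/well, then exposed to compound at 0.1 to 100 µM for 72 h. MTT (4 mg/ml) added for 4 h, formazan dissolved in DMSO, absorbance read at 570 nm. At least three experiments, each in triplicate; mean±SD.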

MDA-MB-231 [2] = test: Cytotoxicity against human MDA-MB-231 cells at 100 uM after 72 hrs by MTT assay; type: functional, cell-based; outline: as §1
MDCK [3] = test: Cytotoxicity against MDCK cells at 100 uM after 72 hrs by MTT assay; type: cell-based, Canis lupus familiaris; conditions: dog; outline: as §1
HCT-116 = test: Cytotoxicity against human HCT116 cells at 100 uM after 72 hrs by MTT assay; type: functional, cell-based; outline: as §1
DU-145 [4] = test: Cytotoxicity against human DU145 cells at 100 uM after 72 hrs by MTT assay; type: functional, cell-based; outline: as §1
[5] = Cytotoxicity against mouse NIH/3T3 cells at 100 uM after 72 hrs by MTT assay; type: cell-based; conditions: nih3t3, 72 h; outline: as §1
PC-3 = test: Cytotoxicity against human PC3 cells at 100 uM after 72 hrs by MTT assay; type: functional, cell-based; outline: as §1
MCF7 [6] = test: Cytotoxicity against human MCF7 cells at 100 uM after 72 hrs by MTT assay; type: functional, cell-based; outline: as §1
S1 = test: Cytotoxicity against human S1 cells at 100 uM after 72 hrs by MTT assay; type: functional, cell-based; outline: as §1
HEK293 [7] = test: Cytotoxicity against HEK293 cells expressing ABCB1 after 72 hrs by MTT assay; type: functional, cell-based; conditions: Homo sapiens, HEK293, 72 h; outline: as §1
MDA-MB-231 [8] = test: Cytotoxicity against human MDA-MB-231 cells after 72 hrs by MTT assay; type: functional, cell-based; conditions: MDA-MB-231, 72 h; outline: as §1
HEK293 [9] = test: Resistance index, ratio of IC50 for HEK293 cells expressing ABCB1 to IC50 for HEK293 cells expressing pcDNA3.1; parameters: species or system Homo sapiens
Outline: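 Fold resistance is the IC50 in P-glycoprotein-overexpressing HEK293/ABCB1 cells divided by the IC50 in empty-vector HEK293/pcDNA3.1 cells. IC50s from the 72 h MTT assay; paclitaxel was the positive-control ABCB1 substrate.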

[10] = Cytotoxicity against mouse NIH/3T3 cells after 72 hrs by MTT assay; type: cell-based; conditions: NIH3T3, 72 h; outline: as §1
[11] = Cytotoxicity against human S1 cells after 72 hrs by MTT assay; type: functional, cell-based; conditions: S1, 72 h; outline: as §1
DU-145 [12] = test: Cytotoxicity against human DU145 cells after 72 hrs by MTT assay; type: functional, cell-based; conditions: DU-145, 72 h; outline: as §1
[13] = Cytotoxicity against human HCT116 cells after 72 hrs by MTT assay; type: functional, cell-based; conditions: HCT-116, 72 h; outline: as §1
MDCK [14] = test: Cytotoxicity against MDCK cells after 72 hrs by MTT assay; type: cell-based; conditions: Canis lupus familiaris; outline: as §1
[15] = Cytotoxicity against human PC3 cells after 72 hrs by MTT assay; type: functional, cell-based; conditions: PC-3, 72 h; outline: as §1
HEK293 [16] = test: Cytotoxicity against HEK293 cells expressing pcDNA3.1 after 72 hrs by MTT assay; type: cell-based; conditions: Homo sapiens, HEK293, 72 h; outline: as §1
MCF7 [17] = test: Cytotoxicity against human MCF7 cells after 72 hrs by MTT assay; type: functional, cell-based; conditions: MCF7, 72 h; outline: as §1

SMILES	Activity (HEK293 [1])	Activity (MDA-MB-231 [2])	Activity (MDCK [3])	Activity (HCT-116)	Activity (DU-145 [4])	Activity [5]	Activity (PC-3)	Activity (MCF7 [6])	Activity (S1)	IC50 (HEK293 [7])	IC50 (MDA-MB-231 [8])	Ratio IC50 (HEK293 [9])	IC50 [10]	IC50 [11]	IC50 (DU-145 [12])	IC50 [13]	IC50 (MDCK [14])	IC50 [15]	IC50 (HEK293 [16])	IC50 (MCF7 [17])
COc1ccc(CCc2cc(C)no2)cc1OC	Non-toxic	inactive	Non-toxic	inactive	inactive	Non-toxic	inactive	inactive	inactive	–	–	–	–	–	–	–	–	–	–	–
COc1ccc(/C=C/c2cc(C)n[nH]2)cc1OC	–	–	–	–	–	–	–	–	–	33.2 µM	38.8 µM	1.4	68.4 µM	22.4 µM	18.5 µM	51.3 µM	54.1 µM	12.6 µM	–	–
COc1ccc(/C=C/C(=O)CC(C)=O)cc1	–	–	–	–	–	–	–	–	–	16.3 µM	25 µM	0.9	48.2 µM	44.6 µM	9.1 µM	11.9 µM	41.6 µM	15.8 µM	18.7 µM	–
COc1ccc(/C=C/C(=O)CC(C)=O)cc1OC	–	–	–	–	–	–	–	–	–	10.6 µM	43.1 µM	1.3	18.1 µM	9.3 µM	8.2 µM	4.7 µM	9.9 µM	8.9 µM	8.2 µM	10.6 µM
CC(=O)O[C@H]1C(=O)[C@@]2(C)[C@H]([C@H](OC(=O)c3ccccc3)[C@]3(O)C[C@H](OC(=O)[C@H](O)[C@@H](NC(=O)c4ccccc4)c4ccccc4)C(C)=C1C3(C)C)[C@]1(OC(C)=O)CO[C@@H]1C[C@@H]2O [PACLITAXEL]	–	–	–	–	–	–	–	–	–	0.36 µM	–	9	–	–	–	–	–	–	0.04 µM	–
Cc1cc(/C=C/c2ccc(O)cc2)on1	–	–	–	–	–	–	–	–	–	–	55.5 µM	1	88.5 µM	44.2 µM	67.2 µM	67.9 µM	58.3 µM	50.2 µM	–	–
Cc1cc(CCc2ccc(O)cc2)on1	Non-toxic	inactive	Non-toxic	inactive	inactive	Non-toxic	inactive	inactive	inactive	–	–	–	–	–	–	–	–	–	–	–
Cc1cc(CCc2ccc(O)cc2)[nH]n1	Non-toxic	inactive	Non-toxic	inactive	inactive	Non-toxic	inactive	inactive	inactive	–	–	–	–	–	–	–	–	–	–	–
Cc1cc(/C=C/c2ccc(O)c(O)c2)on1	–	–	–	–	–	–	–	–	–	11.8 µM	8.9 µM	0.9	26.2 µM	7.9 µM	10.5 µM	5.3 µM	–	3.3 µM	13 µM	6.3 µM
CC(=O)/C=C(O)/C=C/c1ccc(O)c(O)c1 [HISPOLON]	–	–	–	–	–	–	–	–	–	9.6 µM	32.2 µM	1.3	51.2 µM	8.4 µM	28.6 µM	5.2 µM	36.2 µM	12.9 µM	7.3 µM	7.9 µM
COc1ccc(/C=C/c2cc(C)no2)cc1OC	–	–	–	–	–	–	–	–	–	77.8 µM	–	1.2	93.2 µM	> 100 µM	> 100 µM	87.4 µM	44.7 µM	> 100 µM	63.2 µM	> 100 µM
CC(=O)CC(=O)CCc1ccc(O)cc1	Non-toxic	inactive	Non-toxic	inactive	inactive	Non-toxic	inactive	inactive	inactive	–	–	–	–	–	–	–	–	–	–	–
COc1ccc(/C=C/c2cc(C)no2)cc1	–	–	–	–	–	–	–	–	–	66.3 µM	–	1.1	> 100 µM	76.4 µM	> 100 µM	22.4 µM	70.2 µM	> 100 µM	58.3 µM	> 100 µM
